# Experimental data pooled from the literature.
# Lines come from different studies, so protocols differ.
# Cnr2: Cannabinoid receptor 2 (Cnr2, Mus musculus, UniProt P47936)
# mreB: mreB (Escherichia coli, UniProt P0A9X4)
# pol: pol (Feline immunodeficiency virus, UniProt P16088)
# G protein-coupled receptor 88: G protein-coupled receptor 88 (Homo sapiens, UniProt Q9GZN0)
# CTSL: Procathepsin L (CTSL, Homo sapiens, UniProt P07711)
SMILES,target,test,system,conditions,quantity,result
NC(=O)[C@@H]1CC(F)(F)CN1C(=O)c1ccc(N2CC(F)(F)C2)c(OCC2CC2)n1,Cnr2,"cAMP, agonist",,,EC50,0.003 µM
O=P(O)(O)Oc1cccc(OP(=O)(O)O)c1,"Signal transducer and activator of transcription 5B, SH2 (STAT5B, Homo sapiens, UniProt P51692)","ligand displacement, FP",,,IC50,55 µM
O=[As](O)(O)c1ccc(Cc2ccc([As](=O)(O)O)cc2)cc1,"Autotaxin (ENPP2, Homo sapiens, UniProt Q13822)","enzyme activity, inhibitor, absorbance",,,Ki,0.0475 µM
COC(=O)[C@H](CCC(=O)Nc1cccc2c1ccn2Cc1cccc(C(N)=O)c1)NC(=O)OCc1ccccc1,"NAD-dependent protein deacetylase sirtuin-1 (SIRT1, Homo sapiens, UniProt Q96EB6)","enzyme activity, inhibitor",,,IC50,67 µM
O=C(NCc1ccc(F)cc1)c1cccc(Nc2ccc(-c3ccccc3)nn2)c1,"Anoctamin-2 (ANO2, Homo sapiens, UniProt Q9NQ90)","ion flux, inhibitor",,,IC50,8.2 µM
CCOC(=O)C(CC)(CCCSCCOCCOCCOCCNC(=O)OC(C)(C)C)NC(=O)c1ccc(C2CC2)c(Cc2ccc(F)cc2)n1 (stereo not shown),Cnr2,"ligand displacement, radioligand",,cell membranes,Ki,0.117 µM
NCCCNC1CCCCc2c1[nH]c1ccc(Br)cc21 (stereo not shown),mreB,"ATPase activity, inhibitor, absorbance",,,IC50,25 µM
Cc1ccnc2c1NC(=O)c1cccnc1N2C1CC1,pol,"enzyme activity, inhibitor",,,IC50,1.4 µM
CCCCNNC(=O)c1ccc(Br)cc1,"Histone deacetylase 4 (HDAC4, Homo sapiens, UniProt P56524)","enzyme activity, inhibitor, fluorescence",,,IC50,> 100 µM
CCOC(=O)[C@](CC)(CCC[S+]([O-])CCOCCOCCNC(=O)OC(C)(C)C)NC(=O)c1ccc(C2CC2)c(Cc2ccc(F)cc2)n1 (stereo partly shown),Cnr2,"cAMP, agonist",,,EC50,0.065 µM
Cc1nc([C@@](C)(CC2CC2)NC(=O)c2cc(OCC(F)(F)F)c(C3CC3)cn2)no1,Cnr2,"ligand displacement, radioligand",,cell membranes,Ki,0.006 µM
CC(C)C[C@H]1C(=O)N2CCC[C@H]2[C@]2(O)O[C@](NC(=O)[C@@H]3C=C4c5cccc6[nH]cc(c56)C[C@H]4N(C)C3)(C(C)C)C(=O)N12,"Solute carrier organic anion transporter family member 1B3 (SLCO1B3, Homo sapiens, UniProt Q9NPD5)","transporter uptake, inhibitor, fluorescence",CHO,"30 min, pH 7.4",IC50,2.2 µM
CCOC(=O)C(CC)(CCCSCCOCCOCCOCCOCCNC(=O)OC(C)(C)C)NC(=O)c1ccc(C2CC2)c(Cc2ccc(F)cc2)n1 (stereo not shown),Cnr2,"ligand displacement, radioligand",,cell membranes,Ki,0.093 µM
Cc1cc(/C=C/C#N)cc(C)c1Nc1ccnc(Nc2ccc(C#N)cc2)n1,pol,"enzyme activity, inhibitor",,,IC50,0.0509 µM
CC[C@H](C)COc1ccc([C@@H](CO)C(=O)N[C@H](C)c2ccccc2)cc1,G protein-coupled receptor 88,"cAMP, agonist, TR-FRET",,,EC50,2 µM
NC1CCCCc2c1[nH]c1ccc(Br)cc21 (stereo not shown),mreB,"ATPase activity, inhibitor, absorbance",,,IC50,44 µM
CC[C@H](NC(=O)OCc1ccccc1)C(=O)N[C@H](C(=O)N[C@@H](Cc1ccccc1)C(=O)N(C)N(C#N)CCC(N)=O)C(C)(C)C,CTSL,"enzyme activity, inhibitor",,,Ki,0.123 µM
Cc1nonc1Cn1nnc2c(N3CC[C@H](O)C3)nc(C(C)(C)C)nc21,Cnr2,"cAMP, agonist",,,EC50,0.0002 µM
CC(N)c1cc2cc(Br)ccc2[nH]1 (stereo not shown),mreB,"ATPase activity, inhibitor, absorbance",,,IC50,120 µM
N[C@@H](CCP(=O)(O)O)C(=O)O,"Metabotropic glutamate receptor 7 (Grm7, Rattus norvegicus, UniProt P35400)","calcium signal, agonist",,,EC50,117 µM
C[C@]12CC[C@@H]3c4ccc(O)cc4CC[C@H]3[C@@H]1CC[C@@H]2O,"Protein disulfide-isomerase (P4HB, Homo sapiens, UniProt P07237)","binding, radioligand",,,Kd,1.5 µM
CC[C@H]1NC(=O)[C@@H]2CSC(=N2)[C@H](Cc2ccccc2)N(C)C(=O)[C@@H]2CCCN2C(=O)[C@H](C(C)C)N(C)C(=O)[C@H](Cc2ccccc2)OC(=O)[C@H](C)[C@@H](C)NC(=O)[C@@H]([C@@H](C)O)NC(=O)[C@@H](CC(C)C)N(C)C(=O)[C@@H]2CSC1=N2,CTSL,"enzyme activity, inhibitor",,,IC50,20.4 µM
CCCC#Cc1ccc([C@@H](CO)C(=O)N[C@H](C)c2ccccc2)cc1,G protein-coupled receptor 88,"cAMP, agonist, TR-FRET",,,EC50,0.204 µM
CCOC(=O)C(CC)(CCCSCCOCCOCCNc1ccc([N+](=O)[O-])c2nonc12)NC(=O)c1ccc(C2CC2)c(Cc2ccc(F)cc2)n1 (racemic),Cnr2,"ligand displacement, radioligand",,cell membranes,Ki,0.073 µM
C=CC(O)CO (stereo not shown),"Cytochrome P450 2E1 (Cyp2e1, Rattus norvegicus, UniProt P05182)","enzyme activity, inhibitor","Fischer 344 rat, liver microsomes",30 min,IC50,1000 µM
